Assay results reported in ChEMBL document CHEMBL4513216, “Probing the Open Global Health Chemical Diversity Library for Multistage-Active Starting Points for Next-Generation Antimalarials” (ACS Infect Dis, 2020).

Test: Toxicity liver stage against HepG2, at 10uM
Assay type: cell-based
Set-up: test concentration 10 uM, cell line HepG2-A16-CD81EGFP
Conditions: human, HepG2-A16-CD81EGFP cells; read-out: INHIBITION
Summary of the method: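 Uninfected HepG2-A16-CD81EGFP cells, 3 × 10^3 per well, 1536-well, plated on prespotted compound at 10 μM final, parasite-free screening media added to match infected plates; puromycin 10 μM positive, DMSO 0.5% negative; run in parallel with 48 h PbLuc assay at 37 °C, 5% CO2; viability by CellTiter-Glo luminescence, normalized to controls.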

| SMILES | cytotoxicity at 10 µM |
| --- | --- |
| COc1ccc(-c2nnc([C@H]3CCN(C4CCC4)C3)o2)cc1 | -8.1% |
| Cc1ccc(S(=O)(=O)NC[C@H]2OC[C@@H](NCc3cccnc3)[C@@H]2O)cc1 | 1.32% |
| CNC(=O)[C@@H]1[C@@H](c2ccccc2)CN2CCN(Cc3ccco3)C[C@H]12 | -1.94% |
| O=S(=O)(c1cccnc1)N1CCN(Cc2nc(-c3cccs3)cs2)CC1 | 27.8% |
| O=C(c1ccco1)N1CCC12CCN(c1ncc(F)cn1)CC2 | -1.3% |
| COc1ccc(-c2cnc3n2CCNC32CCN(S(C)(=O)=O)CC2)cc1 | -2.72% |
| CCN(CC)c1ccc2ccc(C(=O)N(C)C)cn12 | 0.626% |
| CS(=O)(=O)N1CCCC12CCCN(C(=O)c1ccc3[nH]ccc3c1)C2 (centres undefined) | -140% |
| Cc1ccc(NC(=O)Nc2cnc(N3CCN(C)CC3)nc2)c(Cl)c1 | 6.07% |
| CCS(=O)(=O)N1CCCCC1c1nc(C(C)C)no1 (centres undefined) | 13.6% |
| CCOC(=O)N1CCN(C(=O)c2cc(OCC)c3ccoc3c2)CC1 | 41.5% |
| CCCN1CCC(c2cc(CCOc3ccc(C(F)(F)F)cc3)[nH]n2)C1 (centres undefined) | -3.58% |
| CN1CCCCC1c1ncc2c(n1)CCN(Cc1ccc(Cl)c(F)c1)C2 (centres undefined) | -27.7% |
| Cc1cc(-c2cnc(NC3CC3)nc2-c2ccoc2C)on1 | 2.13% |
| CCCn1ncc(CN2C[C@@H]3CCCN3C[C@@H]2CCSC)c1C | 4.06% |
| Cc1cc(C)nc(N2CCC(OCCN3CCCCC3)C2)n1 (centres undefined) | -53.6% |
| CC(=O)c1cc(Br)cc(F)c1OCC(=O)NC(C)C | -9.46% |
| N#Cc1ccc(NCc2cccnc2N2CCC(C(N)=O)CC2)cn1 | -47.9% |
| CC(=O)N1Cc2ccccc2C[C@H]1C(=O)N(C)CCc1ccccn1 | -3.27% |
| N#Cc1cccc(CS(=O)(=O)NC(Cc2ccccc2)C(N)=O)c1 (centres undefined) | 9.16% |
| N#Cc1ccc(N2CCC(OC3CCOCC3)CC2)cc1Cl | 1% |
| CN(C(=O)C1CCN(Cc2cnc3ccccn23)CC1)c1ccccc1 | 38.9% |

| SMILES | cytotoxicity at 10 µM |
| --- | --- |
| Cc1ccc(-c2cc(CN(CC(N)=O)CC(C)C)on2)cc1 | 10.1% |
| CN(C)c1nc(N)nc(CN2CCCC(c3ccccc3)CC2)n1 (centres undefined) | 5.47% |
| Cc1cc(C)cc(CNC(C)c2c(C)nn(C)c2C)c1 (centres undefined) | 5.14% |
| CC(C)(C#N)c1ccccc1CN1CCC(N2CCCC2=O)CC1 | 2.35% |
| Cc1nc(N2CCC(CN3CCCC3)CC2)c2cnn(C)c2n1 | 8.39% |
| CCc1nc(CCNC(=O)Nc2ccc(C(=O)NC)cc2)cs1 | 7.51% |
| O=C(CCN1CCCC1c1cccc2c1OCCO2)N1CCOCC1 (centres undefined) | 25.6% |
| Cc1nn(C)c(C)c1C1COCCN1c1ncncc1Br (centres undefined) | -8.9% |
| Cc1nn(C)c(C)c1OCC(=O)NCC(O)c1ccccc1F (centres undefined) | 0.621% |
| CC(=O)Nc1cccc(OCCNC(=O)N(C)Cc2ccncc2)c1 | 4.77% |
| CCc1ccc(C(=O)N2CCCC2c2nnc3n2CCCCC3)o1 (centres undefined) | 10.9% |
| CCn1cc(CNc2ccc(N(C)CCOC)cn2)cn1 | -8.16% |
| CCC(CNC(=O)Cc1c(C)noc1C)N1CCCC1 (centres undefined) | -46.3% |
| CC(SCc1cc(Br)cc2cccnc12)C(N)=O (centres undefined) | 11.7% |
| CCOC1CCN(C(=O)NCCN(C)C(=O)OC(C)(C)C)CC1 | 15.8% |
| O=C(O)c1ccnc(SCC(F)(F)F)c1 | -17.6% |
| Clc1snnc1CN1CCN(c2nccs2)CC1 | -43.9% |
| COc1ccc(C(C)N2CCC(NS(C)(=O)=O)CC2)cc1Cl (centres undefined) | -41.2% |
| CC(C)N(CCNC(=O)c1[nH]nc2ccc(I)cc12)C(C)C | -41.1% |
| CN(C)Cc1nc(C(C)(C)NC(=O)c2ccnn2C)no1 | 0.966% |
| Cn1cnc2c1CCN(CC(O)c1ccc(S(C)(=O)=O)cc1)C2 (centres undefined) | -3.3% |
| Cc1cnn(C2CN(Cc3ccc4c(c3)OCCO4)C2)c1 | 16.3% |

| SMILES | cytotoxicity at 10 µM |
| --- | --- |
| CCCNC(=O)c1ncn2c1CN(CC(C)C)S(=O)(=O)c1ccccc1-2 | -72% |
| CCC(=O)N1CCC2(COCc3cnc(N4CCOCC4)nc32)C1 (centres undefined) | -66.2% |
| COCCC(=O)N1CCC2(CCN(Cc3cccc(F)c3)C2)C1 (centres undefined) | -60.2% |
| Cc1ccc(C(=O)N2CC[C@H]3[C@H]2CCN3CC2CCOCC2)cn1 | -73.3% |
| COCCN1CCOCC12CCN(C(=O)c1c[nH]c3ccccc13)CC2 | -69.8% |
| COCC(=O)N1CCC2(CCN(Cc3ccccn3)CC2)CC1 | -6.62% |
| CC(C)(C)CCNc1nccc(-c2c[nH][nH]c2=O)n1 | -5.25% |
| NS(=O)(=O)NCc1cc(-c2ccc(C(F)(F)F)cc2)n[nH]1 | -6.11% |
| NC(=O)C1CCN(c2nccc(-c3c[nH]nc3C3CCCCC3)n2)CC1 | -10.6% |
| Cc1cc(C)c2c(N3CCN(Cc4ncccc4C)CC3)ncnc2n1 | 1.92% |
| CCN(C)C[C@H]1CC[C@@H](Cc2ccc3c(cnn3C)c2)O1 | -0.957% |
| CN(C)C(=O)COc1ccccc1CN1CCCC2(C1)CN(C)C(=O)O2 (centres undefined) | 0.224% |
| CCC[C@H]1CN(S(=O)(=O)c2cc(C)ccc2C)C[C@@H]1N | 10.3% |
| CCN1CCN(C(=O)c2ccc3c(c2)OCC(=O)N3)[C@H]2CS(=O)(=O)C[C@H]21 | -49.6% |
| NC(=O)[C@@H]1CCCN1C(=O)c1cn(C/C=C/c2ccccc2)nn1 | 2.32% |
| CCCN1CCc2[nH]cnc2C12CCN(C(=O)Cn1ccnc1C)CC2 | 13.7% |
| Cc1nonc1OCCNC(=O)CCCc1ccc(Cl)cc1 | 7.49% |
| CC(c1nncn1C)n1cc(-c2cc(CN3CCCC3)cs2)nn1 (centres undefined) | 2.04% |
| c1ccc(Oc2ccc(OC34CCCN(CC3)C4)cc2)cc1 (centres undefined) | 0.741% |
| Nc1cc(CC2COc3ccccc3C2)ccn1 (centres undefined) | -0.911% |
| CCn1ccnc1CN(C)c1cc(OC)ncn1 | -37.5% |
| COc1cccc([C@H]2CN(C(=O)c3nnc4n3CCCC4)C[C@@H]2N)c1 | -2.57% |

| SMILES | cytotoxicity at 10 µM |
| --- | --- |
| CN1C[C@@H](N)C[C@H]1C(=O)N1CCC(Cc2ccc(F)cc2)CC1 | -21.2% |
| CN(C)[C@H]1CCCCN(Cc2cnc(NCc3ccccc3)nc2)C1 | 0.166% |
| N#Cc1ccnc(N2CCC(NCCN3CCCC3)CC2)c1 | -53% |
| O=C(c1cccc(-c2ncc[nH]2)c1)N1CCC(N2CCCC(O)C2)CC1 (centres undefined) | 6.42% |
| O=C(Cc1c[nH]c(=O)[nH]c1=O)N1CCCCC1CCc1cccc(O)c1 (centres undefined) | 14.5% |
| CCc1ccccc1OC1CN(C(=O)CN(C)Cc2ccncc2)C1 | -4.55% |
| CCCC(=O)Nc1cc(C(=O)NC(C)Cc2ccncc2)ccc1C (centres undefined) | 2.52% |
| COc1ccc(C)cc1C(=O)N1C[C@@H](CN(C)CCO)[C@@H](CO)C1 | -0.828% |
| COC(=O)c1sccc1S(=O)(=O)N1CCc2c(ncnc2N(C)C)C1 | -1.6% |
| CCC(CO)N(Cc1ccncc1)Cc1c[nH]nc1-c1ccc(F)cc1 (centres undefined) | -5.5% |
| O=C(c1cnc(Nc2ccccc2)nc1)N1CCCC2(CCNC2)C1 (centres undefined) | -6.57% |
| O=C(C1CCS(=O)(=O)CC1)N1CCC(Cc2ccc(F)cc2)CC1 | -41.9% |
| CCC(c1nc(C(C)C)nn1-c1ccncc1C)n1cccn1 (centres undefined) | -13.9% |
| O=C(NCc1ccccn1)C1CN(c2nc3ccccc3s2)CCN1 (centres undefined) | -42.8% |
| Cc1cnccc1-c1cc(NCCO)nc2[nH]ccc12 | 13.8% |
| COCc1noc(-c2ccc(N(C)Cc3c(C)n[nH]c3C)nc2)n1 | 0.897% |
| CC(C)[C@H]1CN(Cc2c[nH]cn2)C[C@@H]1NC(=O)CC1CCC1 | -39% |
| CCc1ncc(CN2CCC3(CCCN(CC4CCC4)C3)C2)cn1 (centres undefined) | -7.07% |
| CCN(C)C[C@@H]1CN(S(=O)(=O)c2cccc(Cl)c2)C[C@@H]1CO | -8.3% |
| CC(C)c1nccn1-c1cccc(C2CCN(C)CC2)n1 | 0.307% |
| CCn1cc(CN2CCCC(c3[nH]ncc3S(C)(=O)=O)C2)cn1 (centres undefined) | 6.5% |
| CSc1ccc(C(=O)N2CCOCC2c2c(C)n[nH]c2C)o1 (centres undefined) | -10.3% |

| SMILES | cytotoxicity at 10 µM |
| --- | --- |
| NC(=O)c1cccc(OCC(=O)N2CCCC(n3cccn3)C2)c1 (centres undefined) | -13.5% |
| O=C(NCc1ccccn1)Nc1cc(C(F)(F)F)c[nH]c1=O | -2.87% |
| CCOC(=O)c1sc2ccsc2c1CNC(=O)CC | -5.7% |
| Cc1cc(C)cc(NS(=O)(=O)c2cc3c(c(C(=O)O)c2)OCCO3)c1 | 0.289% |
| Cc1nc(CN2CCCC(N(C)Cc3c(C)noc3C)C2)no1 (centres undefined) | -0.866% |
| CCN(CC)C(=O)C1CCC2(CCNCC2)O1 (centres undefined) | -162% |
| Cn1ccnc1CN1CCC2(CC1)CN(Cc1cccnc1)C(=O)CO2 | 4% |
| CCN(CC)Cc1nc2c(o1)CN(S(=O)(=O)c1cccs1)C2 | -117% |
| c1cnc(N2C[C@H]3CCN(CCN4CCCC4)C[C@H]3C2)cn1 | -114% |
| c1ccc(OCc2nnn3c2CN(c2ncccn2)CCC3)nc1 | 1.89% |
| CCOCC1c2c(ncn2C)CCN1C(=O)c1cnc(C)cn1 (centres undefined) | -108% |
| CC(C)N1[C@H](Cn2cccn2)C[C@@H]2CN(Cc3ccoc3)CC[C@@H]21 | -153% |
| c1cncc(N2CC[C@@H]3CN(CC4CC4)C[C@@H]3C2)c1 | -4.74% |
| CCOc1ccc2ccccc2c1CNCC1CCS(=O)(=O)C1 (centres undefined) | -3.4% |
| O=C(c1ccncc1F)N1CC2CC1(C(=O)N1CCCC1)C2 | -2.51% |
| Cn1ccnc1CN1CCC2(CC1)CN(c1cncnc1)C(=O)CO2 | -69.2% |
| c1cc(CN2C[C@H](OCC3CCOCC3)[C@H]3COC[C@H]32)co1 | -4.8% |
| NC(=O)C(c1ccc(F)cc1)N1CCN(CCO)CC1 (centres undefined) | -5.46% |
| COc1cc(C2c3c(n[nH]c3C)N=C3COC(=O)C32)cc2c1OCO2 (centres undefined) | 87.7% |
| CNC(=O)[C@H]1C[C@H]2CN(C(=O)NC(C)C)C[C@@H]1O2 | -99.8% |
| CNC(=O)[C@H]1C[C@H]2CN(Cc3cccc(C)c3)C[C@@H]1O2 | 8.97% |
